RGS4 inh = inhibitors of human RGS4; B-score at 10 µM; P49798; 310,000 compounds, 0.45% hits; AID 463165; HEK293 M3R/RGS4 inducible, Fluo-4 calcium flux; hits give high values; triggered by carbachol at its EC20;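 active = B-score, a plate-corrected calcium signal, over three deviations above library mean, with baseline fluorescence within five deviations of library mean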;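 also: RGS4 expression induced by doxycycline in cells with stable M3 receptor; B-score is computed from the integrated fluorescence ratio over baseline after carbachol; higher B-score means a larger calcium signal and so more RGS4 inhibition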
Target sequence (P49798 whole entry, looked up): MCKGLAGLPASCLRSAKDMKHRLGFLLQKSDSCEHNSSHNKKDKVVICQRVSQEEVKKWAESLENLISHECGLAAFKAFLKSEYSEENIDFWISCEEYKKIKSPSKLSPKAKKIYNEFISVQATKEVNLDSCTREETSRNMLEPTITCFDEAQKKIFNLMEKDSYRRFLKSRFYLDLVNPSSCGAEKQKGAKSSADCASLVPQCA
MrgX1 PAM = human MrgX1 positive allosteric modulation, primary screen; B-score at 10 µM; MrgX1-HEK293, Fluo-4 calcium flux, FDSS; hits give high values; 310,000 compounds, 0.63% hits; AID 588675;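 active = plate-corrected calcium response at least 3 library SD above typical, normal starting fluorescence, not activating the receptor alone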;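 also: compound read alongside a low EC10 to EC30 dose of BAM8-22 agonist; peak minus trough fluorescence over baseline measured at the second addition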
Target sequence (Q96LB2 whole entry, looked up): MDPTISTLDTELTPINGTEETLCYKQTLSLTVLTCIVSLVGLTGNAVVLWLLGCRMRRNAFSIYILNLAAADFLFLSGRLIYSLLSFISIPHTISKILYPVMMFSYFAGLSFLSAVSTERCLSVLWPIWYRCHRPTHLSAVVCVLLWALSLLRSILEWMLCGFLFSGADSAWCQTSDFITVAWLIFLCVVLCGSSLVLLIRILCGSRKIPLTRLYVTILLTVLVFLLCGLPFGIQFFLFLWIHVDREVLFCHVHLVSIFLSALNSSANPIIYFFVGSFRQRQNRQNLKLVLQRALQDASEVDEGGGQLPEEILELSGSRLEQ
MrgX1 antagonist = human MrgX1 receptor antagonism, primary screen. MRGX1-HEK293 calcium flux, Fluo-4, BAM8-22 antagonism; hits give low values. B-score at 10 µM. 310,000 compounds, 1.3% hits. AID 588676;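 active = calcium-response B-score plate-corrected more than 3 library SD below zero, starting fluorescence within 5 deviations, no agonist response on first addition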;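 also: peak minus trough fluorescence over baseline after final BAM8-22 challenge near maximal dose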
MrgX1 ag = human MrgX1 receptor agonism, primary screen; MrgX1-HEK293 cells, Fluo-4 calcium fluorescence, agonist mode; hits give high values; B-score at 10 µM; 310,000 compounds, 0.44% hits; AID 588627;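 active = calcium response B-score plate-corrected fluorescence ratio at least 3 library SD, with starting fluorescence B-score inside 5 SD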
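Material – MrgX1-expressing HEK293 cells · Input – 15,000 cells seeded per well · Dosing – compound as first of three additions · Times – overnight seeding, then 1 h dark dye loading · Measured by – kinetic Fluo-4 NW fluorescence of intracellular calcium · Read-out – B-scored fluorescence response ratio · Benchmarks – positive and negative control wells on each plate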
RGS4 pot = potentiators or activators of RGS4; B-score at 10 µM; AID 463111; 310,000 compounds, 0.92% hits; HEK293 M3R/inducible RGS4, carbachol calcium flux Fluo4; hits give low values;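 active = B-score of the integrated calcium signal more than 4 SD below the library mean, with starting fluorescence not abnormally high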;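 also: negative B-score means reduced calcium response which marks RGS4 activation or potentiation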
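Test system: HEK293 cells with stable M3R and inducible RGS4; also added: carbachol at ECmax as muscarinic agonist stimulus; schedule: dye loading 30 min 37 °C, buffer rest 30 min RT; technique: kinetic calcium fluorescence imaging with Fluo4-AM dye, 2 µM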
MrgX1 ant reconf = human MrgX1 receptor antagonism, re-confirmation screen. shares compounds with MrgX1 antagonist. MrgX1-HEK293, BAM8-22 calcium flux, Fluo-4; hits give low values. 2,300 compounds, 19% hits. AID 602420. remaining BAM8-22 calcium response % of control (hits give low values), % at 10 µM;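 active = remaining agonist calcium response no higher than 100% minus 3 SD of agonist-only control wells, with starting fluorescence near control levels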;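 also: agonist BAM8-22 given at a near maximal EC90 to ECmax level; peak minus minimum fluorescence divided by baseline after agonist addition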
HEK293 Ca flux = activity in parental HEK293 cells lacking MrgX1; shares compounds with MrgX1 antagonist; Fluo-4 calcium fluorescence, FDSS; fluorescence ratio F(max-min)/F0 at 10 µM; 4,000 compounds, 2% hits;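 active = duplicate-averaged calcium fluorescence ratio at least three times the standard deviation of buffer wells, a nonspecific response in parental cells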
HEK293 Ca counter = MrgX1 allosteric activator counter-screen hit in parental HEK293 cells | fluorescence ratio F(max-min)/F0 at 10 µM | parental HEK293 calcium flux, Fluo-4 fluorescence ratio; hits give high values | shares compounds with MrgX1 antagonist | 4,000 compounds, 0.4% hits | AID 624114;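 active = calcium fluorescence ratio, averaged over duplicates, at least 3 SD of the buffer-well ratio, meaning a nonspecific response in receptor-free cells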;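 also: untransfected parental HEK293 lacking MrgX1 used as counterscreen for MrgX1 allosteric activators; fluorescence change taken during the second addition on a kinetic imager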
HEK293 Ca cntr2 = counter-screen for MrgX1 activators: effect in parental HEK293 cells. Fluo-4 calcium fluorescence (FDSS); hits give high values. shares compounds with MrgX1 antagonist. fluorescence ratio F(max-min)/F0 at 10 µM. 4,000 compounds, 8.7% hits;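 active = calcium fluorescence ratio at least three times the spread of buffer wells, meaning a non-specific response in parental cells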
* hit, by the source's call; i = inactive; x = no result shown. Sampled rows, rich in hits. Any-hit rate of the full collection: about 3.5%.

SMILES	RGS4 inh	MrgX1 PAM	MrgX1 antagonist	MrgX1 ag	RGS4 pot	MrgX1 ant reconf	HEK293 Ca flux	HEK293 Ca counter	HEK293 Ca cntr2
COc1ccc(C(C(=O)NC2CCCCC2)N(C(=O)c2sc(C)nc2C)c2ccc(C(C)=O)cc2)cc1 (stereo not drawn)	i	i	i	i	i	x	x	x	x
COc1ccc(NC(=O)c2cccnc2N2CCCC2)cc1	i	i	-8.6*	i	i	i	i	i	47*
O=C(NC(=S)Nc1ccccc1N1CCOCC1)c1ccccc1F	i	i	i	i	i	x	x	x	x
CCn1c(=NC(=O)CS(=O)(=O)c2ccc(C)cc2)sc2cccc(OC)c21	i	i	i	i	i	x	x	x	x
CC(=O)NC(=S)Nc1ccccc1C(=O)NC1CCCCC1	i	i	-8.3*	i	i	i	i	i	i
CCOC(=O)C1=C(CSc2nc3c(cc2C#N)CN(C)CC3)OC(N)=C(C#N)C1c1ccc(F)cc1 (stereo not drawn)	i	i	-5.4*	i	i	i	i	i	i
CC1CCN(CCCCOc2ccc(Cl)cc2)CC1	i	i	i	i	i	x	x	x	x
CNC(=S)N1N=C(c2ccc(Br)cc2)CC1c1ccc(Br)cc1 (stereo not drawn)	i	i	i	i	i	x	x	x	x
COCCN1C(=O)/C(=C/c2ccc(N3CCCC3)cc2)SC1=S	i	i	-12*	i	i	i	i	i	i
CCOC(=O)c1cnc(-n2nc(C)cc2C)nc1NC1CCCCC1	i	i	-4.9*	i	i	67%*	i	i	i
CC(C)OC(=O)c1ccc(COC(=O)c2cnccn2)cc1	i	i	-5.4*	i	i	i	i	i	i
CCCCCNC(=O)c1c[nH]c2ccc(S(=O)(=O)N3CCC4(CC3)OCCO4)cc2c1=O	i	i	i	i	i	x	x	x	x
CCC(C)Sc1nc2c(cnn2-c2ccccc2)c(=O)[nH]1 (stereo not drawn)	i	i	-4.9*	i	i	i	i	i	i
O=c1oc2ccccc2c2c1SC(C(F)(F)F)C2 (stereo not drawn)	i	i	-5.1*	i	i	76%*	i	i	i
O=C(NCc1ccc(Cl)cc1Cl)C1CCN(S(=O)(=O)c2ccc3c(c2)OCCCO3)CC1	i	i	-7.1*	i	i	i	i	i	i
COc1ccc(OC)c2sc(NC(=O)CCSc3ccccc3)nc12	i	i	-8.8*	i	i	i	i	i	i
O=C(CN1CCN(Cc2ccccc2Cl)C1=O)NC1CCCCCCC1	i	i	i	i	i	x	x	x	x
O=C(CN1CCN(S(=O)(=O)c2cc(Cl)ccc2Cl)CC1)Nc1ccc2c(c1)OCCO2	i	i	i	i	i	x	x	x	x
Cc1ccc2c(CC(=O)NCCc3ccc(S(N)(=O)=O)cc3)coc2c1	i	i	i	i	i	x	x	x	x
O=C(N/N=C/c1ccccc1)c1[nH]c2ccc(Br)cc2c1-c1ccccc1	i	i	i	i	i	x	x	x	x
O=C(Nc1ccccc1C(=O)N/N=C/c1ccncc1)c1ccccc1	i	i	i	i	i	x	x	x	x
O=C(c1cc(-c2ccccn2)nc2ccc(Br)cc12)N1CCN(S(=O)(=O)c2ccccc2)CC1	i	i	-6.7*	i	i	i	i	i	i
